Results on 11 molecules are retold here after ChEMBL document CHEMBL3763042, “Synthesis, biological evaluation and molecular modeling of a novel series of 7-azaindole based tri-heterocyclic compounds as potent CDK2/Cyclin E inhibitors” (Eur J Med Chem, 2016).

Molecules are shown by their SMILES.

The test system of test [1] is MCF7. Briefly: Cytotoxicity against human MCF7 cells assessed as cell viability after 72 hrs by fluorescence microplate reader method. It is filed as functional, cell-based. Particulars: MCF7, 72 h. Summed up: (§1)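 Cells were exposed to three-fold compound dilutions in triplicate for 72 h. Viability was read after adding Calcein AM, as live-cell fluorescence at 485/538 nm (excitation/emission).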

Test [2] concerns MCF7. Briefly: Cytotoxicity against human MCF7 cells assessed as cell viability at 50 uM after 72 hrs by fluorescence microplate reader method. The format is functional. The conditions noted are these: MCF7, 72 h, read-out: Activity.
Test [3] has as its system K562. Nature of the test: Cytotoxicity against human K562 cells assessed as cell viability at 50 uM after 72 hrs by fluorescence microplate reader method. The format is functional. Particulars: K562, 72 h, read-out: Activity.
Test [4] addresses Cyclin-dependent kinase 2/cyclin E1 (Homo sapiens, UniProt P24941). Briefly: Inhibition of CDK2/Cyclin E (unknown origin) expressed in baculoviral infected insect Sf9 cells using histone H1 as substrate in presence of [gamma-33P]ATP.
Test [5] is described as follows: Cytotoxicity against human G361 cells assessed as cell viability after 72 hrs by fluorescence microplate reader method. Particulars: G-361, 72 h. It is filed as functional, cell-based. Summed up: as §1
A further test has as its system G-361. Nature of the test: Induction of apoptosis in human G361 cells assessed as activation of caspases-3/7 at 50 uM using Ac-DEVD-AMC as substrate after 6 hrs by fluorescence microplate reader method relative to control. It is filed as functional. The essentials: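 G361 cells were seeded at 20,000 cells/well overnight, then treated with compound for 24 h. A 3x caspase-3/7 buffer (HEPES pH 7.4, NaCl, KCl, MgCl2, EGTA, Nonidet P40, CHAPS, sucrose, DTT, PMSF) containing Ac-DEVD-AMC substrate was added, and plates were incubated at 37 °C. Fluorescence at 346/442 nm was read after 6 h and expressed relative to untreated control.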

The subject of test [6] is K562. Nature of the test: Cytotoxicity against human K562 cells assessed as cell viability after 72 hrs by fluorescence microplate reader method. The conditions noted are these: K562, 72 h. It is filed as functional, cell-based. The essentials:
as §1

The nature of test [7]: Cytotoxicity against human G361 cells assessed as cell viability at 50 uM after 72 hrs by fluorescence microplate reader method. Particulars: G-361, 72 h, read-out: Activity. The format is functional.

Take `c1cnc2[nH]c(-c3cnnn3CCc3c[nH]c4ncccc34)cc2c1`: the IC50 is more than 25 µM in the test with MCF7 [1]; 27.6 µM in test [4] (read-out: IC50); 25.1 µM in test [4] (read-out: pIC50 (converted)); more than 50 µM in test [5]; more than 25 µM in the test with K562 [6]. Also, the viability at 50 µM in the test on MCF7 [2] stood at 74.4%; in the test on K562 [3], 70%; in test [7], 69.5%. The “fold change (FC)” value in the test with G-361 worked out at 2.

Regarding `O=C(Cn1cc(-c2cc3cccnc3[nH]2)nn1)c1c[nH]c2ncccc12`, the IC50 with MCF7 [1] was more than 25 µM; in test [4] (read-out: IC50), 9.2 µM; in test [4] (read-out: pIC50 (converted)), 10 µM; in test [5], more than 50 µM; in the test on K562 [6] it was more than 25 µM. Also, the viability at 50 µM in the test on MCF7 [2] amounted to 84.9%; in the test on K562 [3], 91.4%; in test [7], 82%. Besides, the “fold change (FC)” value in the test with G-361 is on record as 1.7.

Turning to `c1cnc2[nH]cc(CCn3nncc3-c3c[nH]c4ncccc34)c2c1`, the IC50 in the test with MCF7 [1] was more than 25 µM; in test [4] (read-out: IC50) it was 9.1 µM; in test [4] (read-out: pIC50 (converted)), 10 µM; in test [5] it was more than 50 µM; with K562 [6], more than 25 µM. Also, the viability at 50 µM was 58% in the test on MCF7 [2], 59.2% in the test on K562 [3] and 65.7% in test [7]. In addition, in the test on G-361, the “fold change (FC)” value is 1.9.

For the molecule `CC[C@H](CO)Nc1nc(NCc2ccccc2)c2ncn(C(C)C)c2n1` [SELICICLIB], the IC50 in the test with MCF7 [1] worked out at 27.2 µM; in test [5], 20.8 µM; in the test on K562 [6] it was 30.9 µM.

With `c1cnc2[nH]c(-c3cn(CCCc4c[nH]c5ncccc45)nn3)cc2c1`, the IC50 was more than 25 µM in the test with MCF7 [1]; 8.7 µM in test [4] (read-out: IC50); 7.94 µM in test [4] (read-out: pIC50 (converted)); more than 50 µM in test [5]; more than 25 µM with K562 [6]. Besides, the viability at 50 µM with MCF7 [2] turned out to be 80.5%; in the test on K562 [3] it was 91.5%; in test [7] it was 81.8%. The “fold change (FC)” value with G-361 is reported as 1.9.

Take `c1cnc2[nH]cc(CCn3cc(-c4c[nH]c5ncccc45)nn3)c2c1`: the IC50 with MCF7 [1] was 87.1 µM; in test [4] (read-out: IC50), 7.2 µM; in test [4] (read-out: pIC50 (converted)), 7.94 µM; in test [5], 44.2 µM; with K562 [6], 39.5 µM. The viability at 50 µM with MCF7 [2] amounted to 71.4%; in the test with K562 [3] it was 58.6%; in test [7], 53%. In addition, the “fold change (FC)” value in the test on G-361 was 1.2.

On to `O=C(Cn1nncc1-c1cc2cccnc2[nH]1)c1c[nH]c2ncccc12`, for which the IC50 was more than 25 µM with MCF7 [1]; 3 µM in test [4] (read-out: IC50); 3.16 µM in test [4] (read-out: pIC50 (converted)); more than 50 µM in test [5]; more than 25 µM with K562 [6]. The values for the viability at 50 µM (with MCF7 [2]; in the test with K562 [3]; in test [7]) were 98%, 91.1% and 96.3%, respectively. In the test on G-361, the “fold change (FC)” value was 2.2.

Turning to `O=C(CCn1cc(-c2cc3cccnc3[nH]2)nn1)c1c[nH]c2ncccc12`, the IC50 in the test with MCF7 [1] is more than 25 µM; in test [4] (read-out: IC50) it was 3.6 µM; in test [4] (read-out: pIC50 (converted)), 3.98 µM; in test [5], more than 50 µM; in the test on K562 [6], more than 25 µM. In addition, the viability at 50 µM is 41.2% in the test on MCF7 [2], 75.8% in the test on K562 [3] and 62.4% in test [7]. Also, in the test with G-361, the “fold change (FC)” value came to 1.2.

With `O=C(Cn1cc(-c2c[nH]c3ncccc23)nn1)c1c[nH]c2ncccc12`, the IC50 in the test on MCF7 [1] was more than 25 µM; in test [4] (read-out: IC50), 29.3 µM; in test [4] (read-out: pIC50 (converted)), 31.6 µM; in test [5], more than 50 µM; in the test on K562 [6], more than 25 µM. Besides, the viability at 50 µM is 83.5% in the test on MCF7 [2], 88% in the test with K562 [3] and 84.1% in test [7]. Further, the “fold change (FC)” value in the test on G-361 stood at 2.2.

On to `O=C(Cn1cc(-c2ccccc2)nn1)c1c[nH]c2ncccc12`, for which the IC50 is more than 25 µM in the test on MCF7 [1]; more than 50 µM in test [4] (read-out: IC50); 100 µM in test [4] (read-out: pIC50 (converted)); more than 50 µM in test [5]; more than 25 µM in the test with K562 [6]. The values for the viability at 50 µM (in the test with MCF7 [2]; with K562 [3]; in test [7]) were 82.8%, 95.9% and 86.8%, respectively. In addition, the “fold change (FC)” value in the test on G-361 is listed as 1.5.

In the case of `c1cnc2[nH]cc(CCCn3nncc3-c3c[nH]c4ncccc34)c2c1`, the IC50 in the test on MCF7 [1] is more than 25 µM; in test [4] (read-out: IC50) it was 2.7 µM; in test [4] (read-out: pIC50 (converted)), 2.51 µM; in test [5], 33.4 µM; with K562 [6] it was more than 25 µM. Further, the viability at 50 µM is 59.9% with MCF7 [2], 63.4% with K562 [3] and 26.5% in test [7]. The “fold change (FC)” value with G-361 is listed as 4.2.
